Bioassay records from PubChem.
697 NFkB inh = lowers PMA/ionomycin-induced NF-kB signal in 697 B cells; 697 B-cell NF-kB luciferase reporter, 16 h; inhibition, % at 4 µM; 0.33% of 330,000 active; in the data active means inhibition above about 35%
aSyn UTR inh = 5' untranslated region of α-synuclein, MLPCN primary screen; 0.82% of 300,000 active; inhibition, % (tested at 7.5 µM); alpha-synuclein 5'UTR reporter, inhibitor activity; in the data active means inhibition above about 60%; inconclusive means no clear call, values can overlap the other calls;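 further: H4 neuroglioblastoma cells stably carrying SNCA 5'UTR luciferase fusion; 0% = DMSO wells and 100% = positive control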
APP 5UTR inh = APP translation inhibition; SH-SY5Y APP 5'UTR-luciferase reporter, luminescence; inhibition, % at 2 µM; 0.82% of 190,000 active; AID 1285;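 active means inhibition above a set limit, derived from the sample mean plus 3 SD, cut at about 45% in these data; inconclusive means one replicate passes the limit while the other fails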
TAG inh = triacylglycerol accumulation inhibition | 0.66% of 230,000 active | AID 651582 | inhibition, % at 12.5 µM | H9c2 cells, Nile Red lipid (TAG) fluorescence; cells loaded with 200 µM oleic acid;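 active means pattern-corrected inhibition of lipid staining of at least 50% with the nuclear-stain viability signal not falling by more than 50%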;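 further: 0% = DMSO wells and 100% = triacsin C control wells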
Jurkat NFkB inh = inhibitors of the PMA/ionomycin-induced NF-kB reporter in Jurkat cells; 0.53% of 330,000 active; inhibition, % at 4 µM; PMA/ionomycin-induced NF-kB luciferase reporter, luminescence; in the data active means inhibition above about 50%
Lipid droplet = modulators of hepatic lipid droplet formation. AML12 mouse hepatocytes, oleate lipid droplets, BODIPY imaging. inhibition, % at 6.5 µM. 0.4% of 240,000 active;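 active means lipid droplet intensity inhibited by at least 50%, with more than 500 cells counted; inconclusive means wells with under 300 cells, treated as cytotoxic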
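material = mouse AML12 hepatocyte cell line, fixed after treatment | also added = 100 µM oleic acid challenge | doses = compound at 6.5 µM only | schedule = overnight exposure | technique = Image-based BODIPY and DAPI two-channel analysis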
* hit, by the source's call; ? = inconclusive; . = no result shown. The list is not random: actives were taken first. Their share in the collection is about 1.9%.

SMILES	697 NFkB inh	aSyn UTR inh	APP 5UTR inh	TAG inh	Jurkat NFkB inh	Lipid droplet
C=CC[n+]1c(-c2ccc(Cl)cc2Cl)csc1Nc1ccc(NC(C)=O)cc1	-71	94*	16	-33	3	-13
Cc1ccc(S(=O)(=O)/N=C2\C=C(Nc3cccc(C(=O)O)c3)C(=O)c3ccccc32)cc1	-61	23	.	.	-5	0
CC(=O)N(Cc1ccco1)c1nc(C(=O)Nc2ccc(Cl)cc2)c(C)s1	-1	-105	-1	.	1	-15
CCCN(c1ccccc1F)S(=O)(=O)c1c[nH]c(C(=O)OC)c1	8	4	.	.	8	-5
O=C1c2cccc3cccc(c23)C(=O)N1c1nccs1	11	.	7	.	9	.
O=c1/c(=C\c2cccn2-c2ccccc2)sc2nc3ccccc3n12	.	.	-75	10	.	.
Cc1nc2ncccn2c1-c1csc(Nc2ccc(N(C)C)cc2)n1	.	70*	94*	38	.	?
CCC[C@@H](CNC)NC[C@H](Cc1ccccc1)NCCCCc1ccccc1	-22	-16	.	131*	11	-5
C=CCNc1nc(N)c([N+](=O)[O-])c(N2CCCCCC2)n1	-11	69*	.	.	16	10
S=C(Nc1cc(Cl)cc(Cl)c1)NC1CCN(Cc2ccccc2)CC1	21	72*	.	16	7	-8
CC1(C)Cc2c(sc(NC(=O)COc3ccc(Cl)cc3Cl)c2C(N)=O)C(C)(C)N1	-19	62*	.	25	8	12
CC(C)(C)c1cc(N2CCOCC2)n2ncc(-c3ccc(Cl)cc3)c2n1	-11	-15	.	.	-16	.
COCCN(Cc1cc2ccc(C)cc2n2nnnc12)Cc1nnnn1C(C)(C)C	-19	17	46*	-4	-3	-9
Cc1ccc2c3c(c(SCC(=O)Nc4nccs4)nc2c1)CCCC3	.	.	14	.	.	.
CCOC(=O)c1cnn(-c2ccccc2)c1N	-19	0	-13	.	-14	20
COc1ccc2cc1Oc1ccc(cc1)C[C@H]1c3c(cc4c(c3Oc3cc5c(cc3OC)CCN(C)[C@@H]5C2)OCO4)CCN1C	-23	109*	.	13	23	-17
NS(=O)(=O)c1ccc(CNC(=O)Cc2ccccc2[N+](=O)[O-])cc1	-1	13	.	.	-2	0
COc1ccc(C(=O)COC(=O)CNC(=O)c2cccc(OC(F)F)c2)cc1	0	-5	-17	-12	11	-1
Cc1ccc(Cc2c(-c3ccc(Cl)cc3)nc3ccc(Br)cn23)cc1	.	.	.	2	.	.
O=C(C1CCC(=O)N1C1CCCCC1)N1CCN(c2ccc(F)cc2)CC1 (stereo unspecified)	-15	-22	-8	.	-13	.
CCN(c1ccccc1)S(=O)(=O)c1ccc(Oc2ccc(-n3ccnc3)cc2)nc1	-1	103*	2	-23	17	.
COc1ccc(S(=O)(=O)N(C)C[C@H]2Oc3c(NC(=O)Nc4ccc(C(F)(F)F)cc4)cccc3C(=O)N([C@H](C)CO)C[C@@H]2C)cc1	19	.	.	57*	6	.
O=C(O)c1ccccc1C(=O)Nc1ccc(Oc2cccc3ccccc23)cc1	.	94*	59*	15	.	8
N#CC(C#N)=C1C=CC=CN1/C(=C\c1ccco1)C(=O)c1ccc(Cl)cc1	.	.	96*	.	.	-5
C[C@@]12C(=O)Nc3cc(Cl)ccc3C(=O)N1[C@H]1c3cc(Br)ccc3OC[C@@H]1[C@@H]2c1ccccc1	7	.	.	53*	24	.
SMILES	697 NFkB inh	aSyn UTR inh	APP 5UTR inh	TAG inh	Jurkat NFkB inh	Lipid droplet
CC(C)CNC(=O)c1c(N)n(/N=C/c2ccccn2)c2nc3ccccc3nc12	-46	-33	-18	42	-5	8
Cc1cc(C)c(NC(=O)CCN2CCN(Cc3ccccc3)CC2)c(C)c1	-8	98*	.	0	4	.
CCCCC(=O)NC(c1cccc([N+](=O)[O-])c1)c1ccc2cccnc2c1O (stereo unspecified)	.	.	.	76*	.	.
CCC(=O)NC(c1ccc(OC)cc1)c1cc(Cl)c2cccnc2c1O (stereo unspecified)	-24	81*	64*	42	14	-4
O=C(Nc1ccccc1)c1cc2ccccc2o1	14	-112	-230	-23	-148	-4
Cc1ccnc(NS(=O)(=O)c2ccc(NC(=O)COc3ccccc3)cc2)n1	6	68*	25	-4	2	4
CCOc1cc(/C=N\NC(=O)c2ccc(NC(=O)C(C)(C)C)cc2)ccc1OC(=O)c1ccc(OC)cc1	7	12	94*	15	-24	-11
